Test results as given in ChEMBL document CHEMBL1157328, “Linear sesquiterpene lactones from Anthemis auriculata and their antibacterial activity” (2006).
In brackets after ≈: the same amount, converted by molar mass.

Assays:
Pseudomonas tolaasii = test: Antibacterial activity against Pseudomonas tolaasii after 48 hrs by serial dilution technique; type: functional
Summary of the method: (§1)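 Broth microdilution MIC in 96-well plates. Compounds dissolved at 10 mg/mL in DMSO, diluted in nutrient medium to 1000 μg/mL, tested at final […] in serial dilution. Bacteria grown overnight at 37 °C in TSB (~10^9 cells/mL), adjusted with sterile saline to ~1.0×10^5 per well. Plates incubated 48 h at 37 °C.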

[1] = tested on: Agrobacterium tumefaciens; test: Antibacterial activity against Agrobacterium tumefaciens A281 after 48 hrs by serial dilution technique; type: functional; conditions: A281, 48 h; summary of the method: as §1
Micrococcus luteus [2] = test: Antibacterial activity against Sarcina lutea ATCC 9341 after 48 hrs by serial dilution technique; type: functional; conditions: ATCC 9341, 48 h; summary of the method: as §1
Staphylococcus aureus = test: Antibacterial activity against Staphylococcus aureus ATCC 6538 after 48 hrs by serial dilution technique; type: functional; conditions: ATCC 6538, 48 h; summary of the method: as §1
Proteus mirabilis = test: Antibacterial activity against Proteus mirabilis isolate after 48 hrs by serial dilution technique; type: functional; summary of the method: as §1
Bacillus cereus = test: Antibacterial activity against Bacillus cereus isolate after 48 hrs by serial dilution technique; type: functional; summary of the method: as §1
Micrococcus luteus [3] = test: Antibacterial activity against Micrococcus luteus isolate after 48 hrs by serial dilution technique; type: functional; summary of the method: as §1
Escherichia coli = test: Antibacterial activity against Escherichia coli ATCC 35218 after 48 hrs by serial dilution technique; type: functional; conditions: ATCC 35218, 48 h; summary of the method: as §1
Salmonella enteritidis = test: Antibacterial activity against Salmonella enteritidis ATCC 13076 after 48 hrs by serial dilution technique; type: functional, Salmonella enterica subsp. enterica serovar Enteritidis; conditions: Salmonella enterica, ATCC 13076, 48 h; summary of the method: as §1
Candida albicans = test: Antifungal activity against Candida albicans isolate after 72 hrs by serial dilution technique; type: functional
Summary of the method: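 Candida albicans clinical isolate kept on Sabouraud agar at +4 °C, subcultured monthly. Compounds dissolved at 10 mg/mL in DMSO, diluted in medium to 1000 μg/mL, tested at final […] by serial microdilution in 96-well plates. Inoculum adjusted with saline to ~1.0×10^5 per well. Incubated 72 h at 28 °C. MIC recorded.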

Pseudomonas aeruginosa = test: Antibacterial activity against Pseudomonas aeruginosa isolate after 48 hrs by serial dilution technique; type: functional; summary of the method: as §1

## CN[C@@H]1[C@H](O[C@H]2[C@H](O[C@H]3[C@H](O)[C@@H](O)[C@H](N=C(N)N)[C@@H](O)[C@@H]3N=C(N)N)O[C@@H](C)[C@]2(O)C=O)O[C@@H](CO)[C@H](O)[C@H]1O [STREPTOMYCIN]
Pseudomonas tolaasii
  MIC: 137 µM (≈ 79.8 µg/mL)
[1]
  MIC: 68.6 µM (≈ 39.9 µg/mL)
Micrococcus luteus [2]
  MIC: 34.3 µM (≈ 19.9 µg/mL)
Staphylococcus aureus
  MIC: 34.3 µM (≈ 19.9 µg/mL)
Proteus mirabilis
  MIC: 137 µM (≈ 79.8 µg/mL)
Bacillus cereus
  MIC: 34.3 µM (≈ 19.9 µg/mL)
Micrococcus luteus [3]
  MIC: 34.3 µM (≈ 19.9 µg/mL)
Escherichia coli
  MIC: 68.6 µM (≈ 39.9 µg/mL)
Salmonella enteritidis
  MIC: 137 µM (≈ 79.8 µg/mL)

## c1ccc(-c2ccc(C(c3ccccc3)n3ccnc3)cc2)cc1 (stereo not drawn) [BIFONAZOLE]
Candida albicans
  MIC: 644 µM (≈ 200 µg/mL)

## C=C1C(=O)OC[C@H]1[C@H](/C=C(\C)CC(=O)C=C(C)C)OC(C)=O
Pseudomonas tolaasii
  MIC: 163 µM (≈ 50.1 µg/mL)
[1]
  MIC: 81.7 µM (≈ 25 µg/mL)
Micrococcus luteus [2]
  MIC: 40.8 µM (≈ 12.5 µg/mL)
Staphylococcus aureus
  MIC: 81.7 µM (≈ 25 µg/mL)
Proteus mirabilis
  MIC: 163 µM (≈ 50.1 µg/mL)
Bacillus cereus
  MIC: 81.7 µM (≈ 25 µg/mL)
Micrococcus luteus [3]
  MIC: 81.7 µM (≈ 25 µg/mL)
Pseudomonas aeruginosa
  MIC: 163 µM (≈ 50.1 µg/mL)
Candida albicans
  MIC: 81.7 µM (≈ 25 µg/mL)
Escherichia coli
  MIC: 81.7 µM (≈ 25 µg/mL)
Salmonella enteritidis
  MIC: 163 µM (≈ 50.1 µg/mL)

## C=C1C(=O)OCC1C/C=C(\C)CC(=O)C=C(C)C (stereo not drawn) [ANTHECOTULIDE]
Pseudomonas tolaasii
  MIC: 202 µM (≈ 50.2 µg/mL)
[1]
  MIC: 101 µM (≈ 25.1 µg/mL)
Micrococcus luteus [2]
  MIC: 51 µM (≈ 12.7 µg/mL)
Staphylococcus aureus
  MIC: 101 µM (≈ 25.1 µg/mL)
Proteus mirabilis
  MIC: 202 µM (≈ 50.2 µg/mL)
Bacillus cereus
  MIC: 51 µM (≈ 12.7 µg/mL)
Micrococcus luteus [3]
  MIC: 101 µM (≈ 25.1 µg/mL)
Pseudomonas aeruginosa
  MIC: 202 µM (≈ 50.2 µg/mL)
Candida albicans
  MIC: 101 µM (≈ 25.1 µg/mL)
Escherichia coli
  MIC: 101 µM (≈ 25.1 µg/mL)
Salmonella enteritidis
  MIC: 202 µM (≈ 50.2 µg/mL)

## COC(=O)c1ccc(O)c(OC)c1 [METHYL VANILLATE]
Pseudomonas tolaasii
  MIC: 275 µM (≈ 50 µg/mL)
[1]
  MIC: 275 µM (≈ 50 µg/mL)
Micrococcus luteus [2]
  MIC: 137 µM (≈ 25 µg/mL)
Staphylococcus aureus
  MIC: 137 µM (≈ 25 µg/mL)
Bacillus cereus
  MIC: 137 µM (≈ 25 µg/mL)
Micrococcus luteus [3]
  MIC: 137 µM (≈ 25 µg/mL)
Candida albicans
  MIC: 275 µM (≈ 50 µg/mL)
Escherichia coli
  MIC: 275 µM (≈ 50 µg/mL)
Salmonella enteritidis
  MIC: 275 µM (≈ 50 µg/mL)

## C=C1CC[C@]2(C)CC[C@]3(C)[C@H](CC[C@@H]4[C@@]5(C)CC[C@H](O)C(C)(C)[C@@H]5CC[C@]43C)[C@@H]2[C@@H]1C
Pseudomonas tolaasii
  MIC: 117 µM (≈ 50.1 µg/mL)
[1]
  MIC: 29.3 µM (≈ 12.5 µg/mL)
Micrococcus luteus [2]
  MIC: 14.7 µM (≈ 6.27 µg/mL)
Staphylococcus aureus
  MIC: 29.3 µM (≈ 12.5 µg/mL)
Proteus mirabilis
  MIC: 117 µM (≈ 50.1 µg/mL)
Bacillus cereus
  MIC: 58.7 µM (≈ 25 µg/mL)
Micrococcus luteus [3]
  MIC: 58.7 µM (≈ 25 µg/mL)
Pseudomonas aeruginosa
  MIC: 117 µM (≈ 50.1 µg/mL)
Candida albicans
  MIC: 117 µM (≈ 50.1 µg/mL)
Escherichia coli
  MIC: 117 µM (≈ 50.1 µg/mL)
Salmonella enteritidis
  MIC: 117 µM (≈ 50.1 µg/mL)

## C=C1C(=O)OC[C@H]1[C@@H](O)/C=C(\C)CC(=O)C=C(C)C
Pseudomonas tolaasii
  MIC: 189 µM (≈ 50 µg/mL)
[1]
  MIC: 94.7 µM (≈ 25 µg/mL)
Micrococcus luteus [2]
  MIC: 47 µM (≈ 12.4 µg/mL)
Staphylococcus aureus
  MIC: 47 µM (≈ 12.4 µg/mL)
Proteus mirabilis
  MIC: 189 µM (≈ 50 µg/mL)
Bacillus cereus
  MIC: 94.7 µM (≈ 25 µg/mL)
Micrococcus luteus [3]
  MIC: 94.7 µM (≈ 25 µg/mL)
Pseudomonas aeruginosa
  MIC: 189 µM (≈ 50 µg/mL)
Candida albicans
  MIC: 189 µM (≈ 50 µg/mL)
Escherichia coli
  MIC: 189 µM (≈ 50 µg/mL)
Salmonella enteritidis
  MIC: 189 µM (≈ 50 µg/mL)
